Laboratory results reported in ChEMBL document CHEMBL3352788, “Characterization of selective exosite-binding inhibitors of matrix metalloproteinase 13 that prevent articular cartilage degradation in vitro” (J Med Chem, 2014).

Target: T1, Cytochrome P450 2C8 (Homo sapiens, UniProt P10632)
T1 sequence (P10632 whole entry): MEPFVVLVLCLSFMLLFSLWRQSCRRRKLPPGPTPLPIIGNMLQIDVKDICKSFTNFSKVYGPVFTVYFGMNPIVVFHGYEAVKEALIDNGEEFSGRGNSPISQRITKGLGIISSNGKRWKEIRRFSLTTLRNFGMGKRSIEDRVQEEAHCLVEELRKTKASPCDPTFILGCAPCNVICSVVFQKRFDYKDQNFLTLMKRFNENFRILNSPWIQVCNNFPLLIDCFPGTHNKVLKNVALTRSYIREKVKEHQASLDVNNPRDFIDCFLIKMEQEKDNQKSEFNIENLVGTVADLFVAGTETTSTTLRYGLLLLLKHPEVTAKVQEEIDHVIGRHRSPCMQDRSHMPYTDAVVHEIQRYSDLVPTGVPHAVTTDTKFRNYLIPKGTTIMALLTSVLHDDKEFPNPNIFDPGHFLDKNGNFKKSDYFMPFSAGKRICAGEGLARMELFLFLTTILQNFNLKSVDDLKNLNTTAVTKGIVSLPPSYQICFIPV
Experiment: Inhibition of CYP2C8 (unknown origin) using amodiaquine substrate at 20 uM
Assay type: ADME
Conditions: 20 µM
How it was run: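 Human liver microsomes with probe substrate and an NADPH-regenerating system in 0.1 M potassium phosphate pH 7.4 at 37 °C, run in duplicate. Inhibitor at 0–20 μM (0–2.5 μM for one compound), eight concentrations. Reactions were stopped with acetonitrile/formic acid containing isotope-labelled internal standard, and metabolite area ratios were compared with and without inhibitor. IC50 was taken by linear interpolation between bracketing concentrations.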

Cc1cc(CNC(=O)c2cc(C(=O)NCc3ccc(F)c(C)c3)ncn2)ccc1F
inhibition (INH): > 10%
